Measured values published in ChEMBL document CHEMBL4622996, “Discovery of Vixotrigine: A Novel Use-Dependent Sodium Channel Blocker for the Treatment of Trigeminal Neuralgia” (ACS Med Chem Lett, 2020).
pIC50: −log10 of the molar value. The source made the active and inactive calls. The rule behind the calls is not given here.

Key:
[1] = biological target: T1, Sodium channel protein type 3 subunit alpha (Homo sapiens, UniProt Q9NY46); test: Inhibition of Nav1.3 (unknown origin) expressed in HEK293 cells assessed as 15% inhibition of sodium current incubated for 3 to 3.5 mins by electrophysiology assay; format: cell-based
How it was run: (§1)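 HEK293 cells stably expressing NaV1.3, grown in DMEM-F12 with 10% FBS at 37 °C, dissociated at 50–70% confluency; IonWorksHT planar patch clamp at 21–23 °C, amphotericin perforated access; intracellular K-gluconate 100, KCl 40, MgCl2 3.2, EGTA 3, HEPES 5 mM, pH 7.3.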
Target sequence in this assay (Q9NY46 whole entry, looked up): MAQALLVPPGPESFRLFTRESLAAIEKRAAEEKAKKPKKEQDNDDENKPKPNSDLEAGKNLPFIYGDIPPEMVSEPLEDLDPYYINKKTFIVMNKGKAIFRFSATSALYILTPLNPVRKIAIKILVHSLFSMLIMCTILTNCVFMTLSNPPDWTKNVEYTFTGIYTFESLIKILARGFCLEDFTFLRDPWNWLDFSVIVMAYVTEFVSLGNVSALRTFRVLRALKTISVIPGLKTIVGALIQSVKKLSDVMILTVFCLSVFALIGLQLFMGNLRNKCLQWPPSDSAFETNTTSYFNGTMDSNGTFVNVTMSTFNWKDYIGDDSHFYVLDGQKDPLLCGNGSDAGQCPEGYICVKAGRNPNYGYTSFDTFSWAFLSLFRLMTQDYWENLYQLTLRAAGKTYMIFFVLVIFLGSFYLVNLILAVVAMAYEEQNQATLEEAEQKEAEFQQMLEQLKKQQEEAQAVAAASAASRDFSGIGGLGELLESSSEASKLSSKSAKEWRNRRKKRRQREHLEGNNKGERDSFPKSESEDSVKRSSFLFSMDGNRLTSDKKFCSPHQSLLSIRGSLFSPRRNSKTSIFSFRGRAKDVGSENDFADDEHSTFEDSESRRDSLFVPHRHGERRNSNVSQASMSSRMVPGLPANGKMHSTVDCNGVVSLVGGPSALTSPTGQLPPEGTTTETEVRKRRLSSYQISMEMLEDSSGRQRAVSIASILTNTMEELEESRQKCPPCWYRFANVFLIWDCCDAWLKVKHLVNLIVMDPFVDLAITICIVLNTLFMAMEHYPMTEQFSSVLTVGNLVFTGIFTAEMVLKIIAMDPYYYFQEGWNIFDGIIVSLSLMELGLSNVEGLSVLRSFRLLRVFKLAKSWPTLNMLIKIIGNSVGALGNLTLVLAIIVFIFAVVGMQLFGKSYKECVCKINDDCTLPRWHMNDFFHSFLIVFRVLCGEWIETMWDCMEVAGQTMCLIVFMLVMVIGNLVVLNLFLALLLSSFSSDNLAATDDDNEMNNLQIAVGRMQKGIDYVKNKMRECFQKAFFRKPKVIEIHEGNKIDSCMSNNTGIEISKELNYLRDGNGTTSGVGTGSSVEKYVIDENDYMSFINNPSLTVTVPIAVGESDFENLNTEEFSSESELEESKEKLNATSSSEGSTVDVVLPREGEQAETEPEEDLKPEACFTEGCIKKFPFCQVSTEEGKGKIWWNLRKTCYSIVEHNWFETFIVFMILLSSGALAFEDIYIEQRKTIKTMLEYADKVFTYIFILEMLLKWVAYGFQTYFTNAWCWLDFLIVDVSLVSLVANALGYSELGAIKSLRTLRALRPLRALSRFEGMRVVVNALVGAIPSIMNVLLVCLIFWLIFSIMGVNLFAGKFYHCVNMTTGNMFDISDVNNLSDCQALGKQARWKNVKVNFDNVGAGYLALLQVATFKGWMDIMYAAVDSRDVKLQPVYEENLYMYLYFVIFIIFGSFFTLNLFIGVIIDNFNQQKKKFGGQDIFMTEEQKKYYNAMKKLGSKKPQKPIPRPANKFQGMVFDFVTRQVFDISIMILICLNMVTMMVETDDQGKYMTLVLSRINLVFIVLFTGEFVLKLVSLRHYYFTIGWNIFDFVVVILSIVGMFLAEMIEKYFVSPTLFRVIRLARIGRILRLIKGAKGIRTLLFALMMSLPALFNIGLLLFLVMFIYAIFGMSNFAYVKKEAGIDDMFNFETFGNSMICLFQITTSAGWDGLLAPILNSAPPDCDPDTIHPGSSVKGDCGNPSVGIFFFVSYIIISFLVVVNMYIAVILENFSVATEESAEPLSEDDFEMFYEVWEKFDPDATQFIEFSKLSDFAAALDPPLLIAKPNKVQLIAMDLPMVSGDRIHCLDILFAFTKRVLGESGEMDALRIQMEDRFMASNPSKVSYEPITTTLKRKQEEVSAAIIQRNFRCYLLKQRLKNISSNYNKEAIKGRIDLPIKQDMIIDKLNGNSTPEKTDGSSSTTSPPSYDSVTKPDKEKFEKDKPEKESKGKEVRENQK

Homo sapiens = organism: Homo sapiens; test: Selectivity ratio of UD15 to IC50 of Nav1.3 (unknown origin) expressed in HEK293 cells; format: cell-based
[2] = biological target: Voltage-gated inwardly rectifying potassium channel KCNH2 (Homo sapiens, UniProt Q12809); test: Inhibition of human ERG; conditions: for inhibition (INH): human
[3] = biological target: T1, Sodium channel protein type 3 subunit alpha; test: Inhibition of Nav1.3 (unknown origin) expressed in HEK293 cells assessed as inhibition of sodium current incubated for 3 to 3.5 mins by electrophysiology assay; format: cell-based; how it was run: as §1
Target sequence in this assay (Q9NY46 whole entry): as the sequence (Q9NY46 whole entry, looked up) above

[4] = Total blood clearance in rat blood at 0.5 mg/kg, iv; format: ADME, organism-based
[5] = Ratio of drug level in brain to blood in rat; format: ADME, tissue-based; conditions: read-out: Kbb
[6] = Oral bioavailability in rat at 3 mg/kg; format: ADME, organism-based; conditions: in vivo
[7] = Fraction unbound in rat brain; format: ADME, tissue-based
[8] = Fraction unbound in rat plasma; format: ADME, cell-free
[9] = Fraction unbound in rat blood; format: ADME, tissue-based
Rattus norvegicus = test: Antinociceptive activity in rat model of chronic constriction injury-induced neuropathic pain assessed as inhibition of CCI-induced mechanical allodynia at 30 mg/kg, po BID administered 22 days post surgery and measured on day 1, 6 and 8; format: functional, organism-based
How it was run: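 Chronic constriction injury model of neuropathic pain. Dosed orally twice daily as the positive-control arm of a study that also tested 0.5 and 5 mg/kg oral BID groups. Dosing started during day 22. Mechanical allodynia was measured on dosing days 1, 6 and 8.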

Voltage-gated inwardly rectifying potassium channel KCNH2, sequence (Q12809 whole entry): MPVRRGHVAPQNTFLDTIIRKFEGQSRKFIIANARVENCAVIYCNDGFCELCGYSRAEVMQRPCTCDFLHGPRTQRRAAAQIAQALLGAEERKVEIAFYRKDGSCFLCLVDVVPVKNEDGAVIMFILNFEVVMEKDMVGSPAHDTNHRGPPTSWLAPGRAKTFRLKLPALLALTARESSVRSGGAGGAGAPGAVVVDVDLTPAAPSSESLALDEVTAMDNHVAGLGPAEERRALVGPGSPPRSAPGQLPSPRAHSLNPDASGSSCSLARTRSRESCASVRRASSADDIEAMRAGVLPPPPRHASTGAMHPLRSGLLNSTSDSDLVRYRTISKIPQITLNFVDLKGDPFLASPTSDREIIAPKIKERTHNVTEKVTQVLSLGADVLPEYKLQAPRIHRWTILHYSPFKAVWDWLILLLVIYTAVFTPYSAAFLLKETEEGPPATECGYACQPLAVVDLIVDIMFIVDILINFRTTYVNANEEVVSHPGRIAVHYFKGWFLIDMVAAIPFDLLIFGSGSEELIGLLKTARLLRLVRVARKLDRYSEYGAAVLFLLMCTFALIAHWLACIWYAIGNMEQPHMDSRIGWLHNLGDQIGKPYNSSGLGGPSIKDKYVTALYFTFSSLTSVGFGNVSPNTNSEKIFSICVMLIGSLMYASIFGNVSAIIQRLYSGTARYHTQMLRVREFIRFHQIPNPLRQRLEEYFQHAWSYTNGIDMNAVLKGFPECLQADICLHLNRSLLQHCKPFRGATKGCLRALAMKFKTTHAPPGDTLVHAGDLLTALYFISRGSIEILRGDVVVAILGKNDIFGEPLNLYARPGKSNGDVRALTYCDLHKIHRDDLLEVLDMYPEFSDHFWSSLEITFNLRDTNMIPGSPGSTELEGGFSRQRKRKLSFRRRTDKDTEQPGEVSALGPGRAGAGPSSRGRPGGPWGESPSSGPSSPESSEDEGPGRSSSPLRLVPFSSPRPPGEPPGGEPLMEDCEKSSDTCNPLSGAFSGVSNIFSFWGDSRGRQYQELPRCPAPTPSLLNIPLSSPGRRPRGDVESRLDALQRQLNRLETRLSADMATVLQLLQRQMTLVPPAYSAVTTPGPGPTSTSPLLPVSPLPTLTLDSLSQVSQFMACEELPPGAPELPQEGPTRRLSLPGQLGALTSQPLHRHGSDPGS

SMILES	log(activity) [1]	Selectivity ratio (Homo sapiens)	pIC50 [2]	pIC50 [3]	further results
C[C@@H](C(N)=O)N1CCCC1c1ccc(OCc2ccccc2F)cc1 (some centres not stated) [listing 1 of 2 here]	-5.5	14	–	–	–
NC(=O)[C@@H]1CC[C@H](c2ccc(OCc3ccc(F)cc3)cc2)N1	-5	–	5.10	< 4.20	clearance [4]: 91 mL/min/kg; Kp [5]: 3.5; bioavailability [6]: 31%
NC(=O)[C@@H]1CC[C@H](c2ccc(OCc3cccc(F)c3)cc2)N1	-5.5	–	5.50	< 4.00	fraction unbound [7]: 0.01; fraction unbound [8]: 0.033
N#Cc1ccccc1Oc1ccc([C@H]2CC[C@@H](C(N)=O)N2)cc1	-4.6	–	5.40	< 4.00	fraction unbound [7]: 0.076; fraction unbound [9]: 0.12
NC(=O)[C@@H]1CC[C@H](c2cccc(Oc3ccccc3)c2)N1	-4.7	–	4.20	< 4.00	–
NC(=O)C1CCC(c2ccc(OCc3ccccc3F)cc2)N1 (configuration not stated)	-5.4	–	–	4.00 to 4.20	–
NC(=O)[C@H]1CC[C@H](c2ccc(OCc3ccccc3F)cc2)N1	-5.4	–	5.20	< 4.10	–
O=C1NCCC1NCc1ccc(OCc2ccccc2F)cc1 (configuration not stated)	-4.8	8	–	3.90	–
NC(=O)[C@@H]1CC[C@H](c2ccc(OCc3ccccc3F)cc2F)N1	-5.6	42	4.90	< 4.00	fraction unbound [7]: 0.009
C[C@@H](C(N)=O)N1CCCC1c1ccc(OCc2ccccc2F)cc1 (single isomer, unassigned; isomer 2) [listing 1 of 2 here]	-5.9	29	–	–	–
NC(=O)[C@@H]1CCCN1Cc1ccc(OCc2ccccc2F)cc1	-5.8	64	–	4.10	inhibition (INH) [2]: Active
CN1[C@@H](c2ccc(OCc3ccccc3F)cc2)CC[C@H]1C(N)=O	-4.4	2	4.30	< 4.00	–
NC(=O)CN1Cc2ccc(OCc3ccccc3F)cc2C1	–	–	–	< 4.00	–
NC(=O)C1Cc2cc(OCc3ccccc3F)ccc2CN1 (configuration not stated)	-4.8	1.3	–	4.70	–
C[C@H](NC1CCCc2cc(OCc3ccccc3F)ccc21)C(N)=O (some centres not stated)	-5.6	24	–	4.20	inhibition (INH) [2]: Active
NC(=O)[C@H]1CCC[C@@H](c2ccc(OCc3cccc(F)c3)cc2)N1 (stereo in doubt)	-5.4	11	5.50	4.40	–
C[C@@H](C(N)=O)N1CCCC1c1ccc(OCc2ccccc2F)cc1 (some centres not stated) [listing 2 of 2 here]	–	–	–	4.30	inhibition (INH) [2]: Active
NC(=O)[C@@H]1CC[C@H](c2ccc(OCc3ccccc3)cc2)N1	-5.6	37	5.10	< 4.20	–
NC(=O)[C@@H]1CC[C@H](c2ccc(Oc3ccc(F)cc3)cc2)N1	-5.3	–	5.30	< 4.00	fraction unbound [7]: 0.016; fraction unbound [8]: 0.11
NC(=O)[C@@H]1CC[C@H](c2ccc(Oc3cccc(F)c3)cc2)N1	-5.5	29	5.10	4.00	–
NC(=O)[C@@H]1CC[C@H](c2ccc(Oc3ccccc3)cc2)N1	-5.4	31	4.90	4.00	clearance [4]: 40 mL/min/kg; Kp [5]: 4.8; bioavailability [6]: 25%
C[C@@H](C(N)=O)N1CCCC1c1ccc(OCc2ccccc2F)cc1 (single isomer, unassigned; isomer 2) [listing 2 of 2 here]	–	–	–	4.40	–

SMILES	log(activity) [1]	Selectivity ratio (Homo sapiens)	pIC50 [2]	pIC50 [3]	further results
N#Cc1ccc(COc2ccc([C@H]3CC[C@@H](C(N)=O)N3)cc2)cc1	-5	–	5.10	< 4.20	–
NC(=O)[C@@H]1CSC[C@H](c2ccc(OCc3cccc(F)c3)cc2)N1 (racemic)	< -4.05	–	–	< 4.05	–
NC(=O)CNC1CCc2cc(OCc3ccccc3F)ccc21 (configuration not stated)	-5.5	1.3	–	4.50	inhibition (INH) [2]: Active
N#Cc1cc([C@H]2CC[C@@H](C(N)=O)N2)ccc1OCc1ccccc1F	-4.8	–	–	< 4.30	–
CNC(=O)[C@@H]1CC[C@H](c2ccc(OCc3ccccc3F)cc2)N1	-5.3	–	4.60	< 4.20	fraction unbound [7]: 0.015
CC(C(N)=O)N1CCOc2cc(OCc3ccccc3F)ccc2C1 (configuration not stated)	-4.6	–	–	< 4.20	–
NC(=O)[C@@H]1CCC[C@H](c2ccc(OCc3cccc(F)c3)cc2)N1 (stereo in doubt)	-5.4	7	4.50	4.40	fraction unbound [7]: 0.01; fraction unbound [8]: 0.04
NC(=O)[C@H]1CC[C@@H](c2ccc(OCc3ccccc3F)cc2)N1	-5.4	–	5.00	4.20	–
NC(=O)CNCc1ccc(OCc2ccccc2F)cc1	-5.4	11	–	4.30	–
NC(=O)[C@@H]1CC[C@H](c2ccc(OCc3ccccc3F)cn2)N1	-4.8	6	4.80	4.20	–
C[C@@H](C(N)=O)N1CCc2cc(OCc3ccccc3F)ccc2C1	–	–	–	< 4.10	–
NC(=O)[C@@H]1CC[C@@H](c2ccc(OCc3ccccc3F)cc2)N1	-5.5	–	5.30	4.00	–
NC(=O)CN1CCOc2cc(OCc3ccccc3)ccc2C1	–	–	–	< 4.10	–
N#Cc1cccc(COc2ccc([C@H]3CC[C@@H](C(N)=O)N3)cc2)c1	-5.2	–	–	< 4.20	–
C[C@@H](Oc1ccc([C@H]2CC[C@@H](C(N)=O)N2)cc1)c1ccccc1	-5.5	9	5.40	4.50	–
C[C@H](NC1CCOc2cc(OCc3ccccc3F)ccc21)C(N)=O (some centres not stated)	–	–	–	< 4.10	–
N#Cc1ccccc1COc1ccc([C@H]2CC[C@@H](C(N)=O)N2)cc1	-5.3	–	4.80	< 4.20	fraction unbound [7]: 0.063; clearance [4]: 37 mL/min/kg; Kp [5]: 0.8; fraction unbound [8]: 0.12; bioavailability [6]: 39%
NCC1(CC(=O)O)CCCCC1	–	–	–	–	Activity (Rattus norvegicus): Active
O=C1CN(Cc2ccc(OCc3ccccc3F)cc2)CCN1	–	–	–	< 4.10	–
COc1cc([C@H]2CC[C@@H](C(N)=O)N2)ccc1OCc1ccccc1F	-5.2	10	5.40	4.20	fraction unbound [7]: 0.033
NC(=O)CN1CCCc2cc(OCc3ccccc3F)ccc2C1	–	–	–	< 4.10	–
NC(=O)[C@@H]1CSc2cc(OCc3ccccc3F)ccc2CN1	-4.7	–	–	< 4.00	–
